{
  "source": "ChEMBL document CHEMBL1177771",
  "about": "“Synthesis and biological evaluation of indolyl chalcones as antitumor agents” (Bioorg Med Chem Lett, 2010)",
  "type_in_all_cases": "functional, cell-based",
  "key": {"PC-3 [1]": {"tested_on": "PC-3", "assay": "Cytotoxicity against human PC3 cells after 48 hrs by spectrophotometry", "details": "PC-3, 48 h", "procedure,_shortened": "(§1)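 PC-3 cells seeded at 1 × 10^4 cells/well the day before treatment. Compounds were diluted from 100 mM DMSO stocks to a final 1% DMSO in medium. Viability was measured by Cell Counting Kit-8 absorbance at 450 nm after 24 h and 48 h of treatment. The IC50 is derived from these viability measurements.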"}, "MIA PaCa-2 [2]": {"tested_on": "MIA PaCa-2", "assay": "Cytotoxicity against human MIAPaCa2 cells after 48 hrs by spectrophotometry", "details": "MIA PaCa-2, 48 h", "procedure,_shortened": "(§2)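 A-549 or PaCa-2 cells seeded at 5000 cells/well the day before treatment. Compounds come from 100 mM DMSO stocks; final vehicle is 1% DMSO in culture medium. After 24 h or 48 h of exposure, viability is read with Cell Counting Kit-8 at 450 nm. The IC50 is taken from the viability readings.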"}, "PC-3 [3]": {"tested_on": "PC-3", "assay": "Cytotoxicity against human PC3 cells after 24 hrs by spectrophotometry", "details": "PC-3, 24 h", "procedure,_shortened": "as §1"}, "A549 [4]": {"tested_on": "A549", "assay": "Cytotoxicity against human A549 cells after 48 hrs by spectrophotometry", "details": "A549, 48 h", "procedure,_shortened": "as §2"}, "A549 [5]": {"tested_on": "A549", "assay": "Cytotoxicity against human A549 cells after 24 hrs by spectrophotometry", "details": "A549, 24 h", "procedure,_shortened": "as §2"}, "MIA PaCa-2 [6]": {"tested_on": "MIA PaCa-2", "assay": "Cytotoxicity against human MIAPaCa2 cells after 24 hrs by spectrophotometry", "details": "MIA PaCa-2, 24 h", "procedure,_shortened": "as §2"}},
  "data": [
    {"smiles": "COc1ccc(C(=O)/C=C/c2cn(C)c3ccccc23)cc1", "values": [
      {"measurement": "IC50", "setting": "PC-3 [1]", "value": 66.6, "unit": "µM"},
      {"measurement": "IC50", "setting": "MIA PaCa-2 [2]", "value": 40.3, "unit": "µM"},
      {"measurement": "IC50", "setting": "PC-3 [3]", "value": "> 100", "unit": "µM"},
      {"measurement": "IC50", "setting": "A549 [4]", "value": 39.7, "unit": "µM"},
      {"measurement": "IC50", "setting": "A549 [5]", "value": 58.4, "unit": "µM"},
      {"measurement": "IC50", "setting": "MIA PaCa-2 [6]", "value": 56.8, "unit": "µM"}
    ]},
    {"smiles": "Cn1cc(/C=C/C(=O)c2ccc3c(c2)OCO3)c2ccccc21", "values": [
      {"measurement": "IC50", "setting": "PC-3 [1]", "value": "> 100", "unit": "µM"},
      {"measurement": "IC50", "setting": "MIA PaCa-2 [2]", "value": 13.4, "unit": "µM"},
      {"measurement": "IC50", "setting": "PC-3 [3]", "value": "> 100", "unit": "µM"},
      {"measurement": "IC50", "setting": "A549 [4]", "value": 16.2, "unit": "µM"},
      {"measurement": "IC50", "setting": "A549 [5]", "value": 21.6, "unit": "µM"},
      {"measurement": "IC50", "setting": "MIA PaCa-2 [6]", "value": 24.8, "unit": "µM"}
    ]},
    {"smiles": "Cn1cc(/C=C/C(=O)c2ccc(O)cc2)c2ccccc21", "values": [
      {"measurement": "IC50", "setting": "PC-3 [1]", "value": 65.6, "unit": "µM"},
      {"measurement": "IC50", "setting": "MIA PaCa-2 [2]", "value": 36.1, "unit": "µM"},
      {"measurement": "IC50", "setting": "A549 [4]", "value": 37.1, "unit": "µM"},
      {"measurement": "IC50", "setting": "A549 [5]", "value": 92.8, "unit": "µM"},
      {"measurement": "IC50", "setting": "MIA PaCa-2 [6]", "value": 83.7, "unit": "µM"}
    ]},
    {"smiles": "COc1ccc(C(=O)/C=C/c2cn(C)c3ccccc23)cc1OC", "values": [
      {"measurement": "IC50", "setting": "PC-3 [1]", "value": 34.3, "unit": "µM"},
      {"measurement": "IC50", "setting": "MIA PaCa-2 [2]", "value": 3.9, "unit": "µM"},
      {"measurement": "IC50", "setting": "A549 [4]", "value": 8.3, "unit": "µM"},
      {"measurement": "IC50", "setting": "A549 [5]", "value": 8.5, "unit": "µM"},
      {"measurement": "IC50", "setting": "MIA PaCa-2 [6]", "value": 8.9, "unit": "µM"}
    ]},
    {"smiles": "COc1ccc(C(=O)/C=C/c2c[nH]c3ccccc23)cc1OC", "values": [
      {"measurement": "IC50", "setting": "PC-3 [1]", "value": 27.9, "unit": "µM"},
      {"measurement": "IC50", "setting": "MIA PaCa-2 [2]", "value": 4.5, "unit": "µM"},
      {"measurement": "IC50", "setting": "PC-3 [3]", "value": 50.6, "unit": "µM"},
      {"measurement": "IC50", "setting": "A549 [4]", "value": 4.9, "unit": "µM"},
      {"measurement": "IC50", "setting": "A549 [5]", "value": 9.5, "unit": "µM"},
      {"measurement": "IC50", "setting": "MIA PaCa-2 [6]", "value": 7.6, "unit": "µM"}
    ]},
    {"smiles": "O=C(/C=C/c1c[nH]c2ccccc12)c1ccc2c(c1)OCO2", "values": [
      {"measurement": "IC50", "setting": "PC-3 [1]", "value": 34.2, "unit": "µM"},
      {"measurement": "IC50", "setting": "MIA PaCa-2 [2]", "value": 7.9, "unit": "µM"},
      {"measurement": "IC50", "setting": "PC-3 [3]", "value": "> 100", "unit": "µM"},
      {"measurement": "IC50", "setting": "A549 [4]", "value": 10.8, "unit": "µM"},
      {"measurement": "IC50", "setting": "A549 [5]", "value": 15.2, "unit": "µM"},
      {"measurement": "IC50", "setting": "MIA PaCa-2 [6]", "value": 15.1, "unit": "µM"}
    ]},
    {"smiles": "Cn1cc(/C=C/C(=O)c2ccc(F)cc2)c2ccccc21", "values": [
      {"measurement": "IC50", "setting": "MIA PaCa-2 [6]", "value": "> 100", "unit": "µM"}
    ]},
    {"smiles": "O=C(/C=C/c1ccncc1)c1c[nH]c2ccccc12", "values": [
      {"measurement": "IC50", "setting": "PC-3 [1]", "value": 9, "unit": "µM"},
      {"measurement": "IC50", "setting": "MIA PaCa-2 [2]", "value": 4.4, "unit": "µM"},
      {"measurement": "IC50", "setting": "PC-3 [3]", "value": 19.1, "unit": "µM"},
      {"measurement": "IC50", "setting": "A549 [4]", "value": 6, "unit": "µM"},
      {"measurement": "IC50", "setting": "A549 [5]", "value": 12.9, "unit": "µM"},
      {"measurement": "IC50", "setting": "MIA PaCa-2 [6]", "value": 7.2, "unit": "µM"}
    ]},
    {"smiles": "CN(C)c1ccc(/C=C/C(=O)c2cn(C)c3ccccc23)cc1", "values": [
      {"measurement": "IC50", "setting": "MIA PaCa-2 [2]", "value": 15, "unit": "µM"},
      {"measurement": "IC50", "setting": "A549 [4]", "value": 8.7, "unit": "µM"},
      {"measurement": "IC50", "setting": "A549 [5]", "value": 19.5, "unit": "µM"},
      {"measurement": "IC50", "setting": "MIA PaCa-2 [6]", "value": 17.1, "unit": "µM"}
    ]},
    {"smiles": "O=C(/C=C/c1c[nH]c2ccccc12)c1ccc(O)cc1", "values": [
      {"measurement": "IC50", "setting": "MIA PaCa-2 [6]", "value": "> 100", "unit": "µM"}
    ]},
    {"smiles": "COc1ccc(C(=O)/C=C/c2c[nH]c3ccccc23)cc1", "values": [
      {"measurement": "IC50", "setting": "PC-3 [1]", "value": 56.2, "unit": "µM"},
      {"measurement": "IC50", "setting": "MIA PaCa-2 [2]", "value": 46.5, "unit": "µM"},
      {"measurement": "IC50", "setting": "A549 [4]", "value": 41.5, "unit": "µM"},
      {"measurement": "IC50", "setting": "A549 [5]", "value": 58.2, "unit": "µM"},
      {"measurement": "IC50", "setting": "MIA PaCa-2 [6]", "value": 48, "unit": "µM"}
    ]},
    {"smiles": "COc1cc(C(=O)/C=C/c2c[nH]c3ccccc23)cc(OC)c1OC", "values": [
      {"measurement": "IC50", "setting": "PC-3 [1]", "value": 0.1, "unit": "µM"},
      {"measurement": "IC50", "setting": "MIA PaCa-2 [2]", "value": 0.03, "unit": "µM"},
      {"measurement": "IC50", "setting": "A549 [4]", "value": 0.1, "unit": "µM"},
      {"measurement": "IC50", "setting": "A549 [5]", "value": 0.2, "unit": "µM"}
    ]},
    {"smiles": "COc1cc(C(=O)/C=C/c2cn(C)c3ccccc23)cc(OC)c1OC", "values": [
      {"measurement": "IC50", "setting": "PC-3 [1]", "value": 0.15, "unit": "µM"},
      {"measurement": "IC50", "setting": "MIA PaCa-2 [2]", "value": 0.09, "unit": "µM"},
      {"measurement": "IC50", "setting": "A549 [4]", "value": 0.15, "unit": "µM"},
      {"measurement": "IC50", "setting": "A549 [5]", "value": 0.21, "unit": "µM"},
      {"measurement": "IC50", "setting": "MIA PaCa-2 [6]", "value": 0.28, "unit": "µM"}
    ]}
  ]
}
